The results in this text go back to ChEMBL document CHEMBL1138240, “Identifying merozoite surface protein 4 and merozoite surface protein 7 Plasmodium falciparum protein family members specifically binding to human erythrocytes suggests a new malarial parasite-redundant survival mechanism” (J Med Chem, 2007).

Test [1] relates to Plasmodium falciparum. Kind of test: Inhibition of Plasmodium falciparum FCB2 merozoite invasion of human erythrocytes at 0.5 mg/mL. The format is functional. Summed up: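 Sorbitol-synchronized FCB-2 cultures grown to late schizont stage at 0.5% parasitemia and 5% hematocrit in RPMI 1640 with 10% O-positive plasma. Agent added in triplicate, then incubated 18 h at 37 °C under 5% O2/5% CO2/90% N2. Erythrocytes stained with 15 µg/mL hydroethidine for 30 min at 37 °C. Invasion read by flow cytometry (FL2).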

The test system of test [2] is Plasmodium falciparum. As to the kind of experiment: Inhibition of Plasmodium falciparum FCB2 merozoite invasion of human erythrocytes at 100 uM. In kind it is functional. Details: scale not given: the % may be the effect or the level left. Summed up: (§1)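 Sorbitol-synchronized P. falciparum FCB-2 was grown to late schizonts and set at 0.5% parasitemia and 5% hematocrit in RPMI 1640 with 10% O+ plasma. Peptides were added at 100 or 200 µM, in triplicate. Plates were incubated 18 h at 37 °C under 5% O2/5% CO2/90% N2. RBC were stained with hydroethidine 15 µg/mL for 30 min, washed, and read by flow cytometry (FL2). Values are mean ± SD of three experiments.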

For test [3], the system named is Plasmodium falciparum. Kind of test: Inhibition of Plasmodium falciparum FCB2 merozoite invasion of human erythrocytes at 200 uM. The format is functional. The method, boiled down:
as §1

The test system of test [4] is Plasmodium falciparum. As to the kind of experiment: Inhibition of Plasmodium falciparum FCB2 merozoite invasion of human erythrocytes at […]. In kind it is functional.
The subject of test [5] is Erythrocyte. Kind of test: Binding affinity to 52 kDa erythrocyte membrane protein in chymotrypsin treated human erythrocytes at 1 mg/mL after 1 hr relative to control. In kind it is cell-based. The method, boiled down:
(§2)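 Human RBC (1.5 × 10^7 cell/µL in HBS pH 7.2, 1 mL) were treated for 1 h at 37 °C with shaking. […] used neuraminidase at 150 µU/mL. […] used trypsin and chymotrypsin at 1 mg/mL final. Cells were spun and washed thrice with HBS, then tested in the 125I-peptide binding assay. Specific binding is given as % of untreated-RBC control.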

For test [6], the system named is Erythrocyte. As to the kind of experiment: Binding affinity to 52 kDa erythrocyte membrane protein in neuraminidase treated human erythrocytes at 1 mg/mL after 1 hr relative to control. The format is cell-based.
Test [7] in a line: Binding affinity to 52 kDa erythrocyte membrane protein in human erythrocytes. The format is cell-based. The method, boiled down: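 Saturation binding used RBC at 1.5 × 10^7 cell/µL with 125I-peptide at 0–1800 nM, with or without 200-fold excess unlabeled peptide, for 90 min. Free label was sampled from the supernatant. Cells were washed twice with HBS and bound counts were measured by gamma counting, in triplicate. Affinity constant and sites per cell came from saturation curves; Hill coefficient came from a Hill plot.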

Test [8] concerns Erythrocyte. Kind of test: Binding affinity to 52 kDa erythrocyte membrane protein in trypsin treated human erythrocytes at 1 mg/mL after 1 hr relative to control. In kind it is cell-based. The method, boiled down: as §2
Test [9] relates to Erythrocyte. As to the kind of experiment: Displacement of [125I]MSP-4 20494 peptide from 52 kDa erythrocyte membrane protein in human erythrocytes. In kind it is cell-based. Summed up:
(§3)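 Competition used 125I-labeled MSP-4 peptide 20494 at 300 nM with 1 × 10^7 human RBC. Unlabeled competitor peptides were present at 3–30 µM. Incubation was 90 min at room temperature. Cells were washed three times with HBS and cell-bound radioactivity was counted on a gamma counter.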
On the technique in general: In a radioligand displacement assay an active substance lowers the binding of a labelled ligand.

The subject of test [10] is Erythrocyte. Kind of test: Displacement of [125I]MSP-4 20494 peptide from 52 kDa erythrocyte membrane protein in human erythrocytes at 30 uM. In kind it is cell-based. Summed up:
as §3

The source made the active and inactive calls. The calls are words filed in the database; no cut-off is given here. Peptide text beside a SMILES is read from it.

In [1], `CCN(CC)CCCC(C)Nc1ccnc2cc(Cl)ccc12` (centres undefined) [CHLOROQUINE] returned an inhibition at 500 µg/mL of 100%.
Turning to `CC(C)C[C@H](NC(=O)[C@H](CCCCN)NC(=O)[C@H](CC(=O)O)NC(=O)[C@H](CC(=O)O)NC(=O)CNC(=O)[C@H](CS)NC(=O)CN)C(=O)N[C@@H](CS)C(=O)N[C@@H](CCC(=O)O)C(=O)N[C@@H](Cc1ccc(O)cc1)C(=O)N[C@H](C(=O)NCC(=O)N[C@@H](CC(N)=O)C(=O)N[C@@H](CCCNC(=N)N)C(=O)N[C@@H](CCCNC(=N)N)C(=O)N[C@H](C(=O)N[C@@H](CCCCN)C(=O)N[C@@H](CS)C(=O)N[C@@H](CCCCN)C(=O)N[C@@H](CS)C(=O)N[C@@H](CCCCN)C(=O)O)C(C)C)C(C)C` (H-GCGDDKLCEYVGNRRVKCKCK-OH), in [2], the Activity stood at 3%. This compound displayed an inhibition at 200 µM in test [3] of 18%.
For `O=C(O)CN(CCOCCOCCN(CC(=O)O)CC(=O)O)CC(=O)O` [EGTAZIC ACID], in [4], the inhibition is 83%.
Consider H-KPEEEYKKFLEYSFNLLNTM-OH, for which the Activity was found to be 9% in test [2], 0% in [5], 100% in [6] and 10% in [8]. For the same compound, the Kd in [7] came to 450 nM. In [3], this compound showed an inhibition at 200 µM of 49%.
As to H-KDKEYHEQFKNYIYGVYSYA-OH, the Activity in [2] is 7%; in [5] it was 34%; in test [6] it was 73%; in test [8], 0%. Besides, testing at 200 µM in [3] gave an inhibition of 24%.
Turning to H-NLGLFGKNVLSKVKAQSETDY-OH, the Activity in test [2] amounted to 9%; in [5] it was 160%; in test [6], 105%; in test [8], 0%. The Kd in [7] is 600 nM. The compound also returned an inhibition at 200 µM in [3] of 59%.
H-MWIVKFLIVVHFFIICTINFY-OH: in test [9], the result was inactive.
For the compound H-KNVHVLINGNSIIDEIEKNEY-OH, the Activity in test [2] is 10%. Further, in test [3], the inhibition at 200 µM was determined as 29%.
On to `CC(C)C[C@H](NC(=O)[C@H](CCCCN)NC(=O)[C@H](Cc1ccc(O)cc1)NC(=O)CNC(=O)[C@H](CCC(=O)O)NC(=O)[C@H](CCCCN)NC(=O)[C@H](CS)NC(=O)[C@H](CCCCN)NC(=O)[C@H](CS)NC(=O)[C@H](CCCCN)NC(=O)[C@@H](NC(=O)[C@H](CCCNC(=N)N)NC(=O)[C@H](CCCNC(=N)N)NC(=O)[C@H](CC(N)=O)NC(=O)CNC(=O)[C@@H](NC(=O)[C@H](Cc1ccc(O)cc1)NC(=O)[C@@H](N)CCC(=O)O)C(C)C)C(C)C)C(=O)N[C@@H](CCC(=O)O)C(=O)NCC(=O)O` (H-EYVGNRRVKCKCKEGYKLEG-OH), for which the Activity came out at 50% in test [10]; 16% in test [2]; 133% in test [5]; 73% in test [6]; 57% in test [8]. This compound yielded a Kd in test [7] of 470 nM. Besides, in test [3], at 200 µM the inhibition was 20%.
With H-MRILGEEKPNVDGVSTSNTPY-OH, the Activity in test [2] is 9%. The compound further had an inhibition at 200 µM in [3] of 11%.
Turning to H-KQNSHLSEKKIKPEEEYKKF-OH, the Activity came to 22% in test [2], 73% in test [5], 57% in test [6] and 88% in test [8]. Moreover, in test [3], testing at 200 µM gave an inhibition of 83%.
Consider H-IKNKKLEKLKNIVSGDFVGNY-OH, for which the Activity came out at 22% in test [2], 223% in test [5], 105% in test [6] and 174% in test [8]. The same compound showed a Kd in [7] of 550 nM. The compound also gave an inhibition at 200 µM in [3] of 68%.

For orientation: inhibition means the share of the control response that was lost under treatment. By Kd is commonly meant the constant that tells how readily two partners part at equilibrium.
